Assay results as given in ChEMBL document CHEMBL2331283, “Anti-inflammatory sesquiterpene derivatives from the leaves of Tripterygium wilfordii” (J Nat Prod, 2013).

Key:
[1] = test system: Bel-7402; test: Cytotoxicity against human Bel7402 cells by MTT assay; assay type: functional, cell-based
How it was run: (§1)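 MTT cytotoxicity assay on five human carcinoma lines: A549 (lung), Bel-7402 (liver), BGC-823 (stomach), HCT-8 (colon) and A2780 (ovarian). The assay was run following a published procedure. The read-out is an IC50.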

[2] = test system: HCT-8; test: Cytotoxicity against human HCT8 cells by MTT assay; assay type: functional, cell-based; how it was run: as §1
[3] = test system: A549; test: Cytotoxicity against human A549 cells by MTT assay; assay type: functional, cell-based; how it was run: as §1
[4] = test system: BGC-823; test: Cytotoxicity against human BGC823 cells by MTT assay; assay type: functional, cell-based; how it was run: as §1
[5] = test system: A2780; test: Cytotoxicity against human A2780 cells by MTT assay; assay type: functional, cell-based; how it was run: as §1
[6] = test system: RAW264.7; test: Inhibition of LPS-induced nitric oxide production in mouse RAW264.7 cells at 5 uM; assay type: functional

SMILES	IC50 [1] [µM]	IC50 [2] [µM]	IC50 [3] [µM]	IC50 [4] [µM]	IC50 [5] [µM]	inhibition at 5 µM [6] [%]
CC(=O)O[C@@H]1[C@@H]2[C@@H](O)[C@@]34O[C@@]2(C)COC(=O)c2cnccc2C(C)C(C)(O)C(=O)O[C@@H]([C@H](OC(C)=O)[C@H](OC(C)=O)[C@@]3(COC(=O)c2ccoc2)[C@@H]1OC(C)=O)[C@]4(C)O (some centres not stated) [HYPOGLAUNINE E]	> 1	> 1	> 1	> 1	> 1	
CC(=O)OC[C@]12[C@H](OC(C)=O)[C@H](OC(C)=O)[C@@H]3[C@@H](OC(C)=O)[C@@]14O[C@@]3(C)COC(=O)c1cccnc1CCC(C)(O)C(=O)O[C@@H]([C@H](OC(=O)c1ccco1)[C@@H]2OC(C)=O)[C@]4(C)O (some centres not stated) [WILFORTRINE]	> 1	> 1	> 1	> 1	> 1	
CC(=O)OC[C@@]12[C@@H](OC(C)=O)CC[C@](C)(O)[C@]13OC(C)(C)[C@H]([C@@H](O)[C@H]2OC(=O)c1ccoc1)[C@H]3OC(=O)c1ccoc1 (relative stereo) [TRIPTERSININ J]	> 1	> 1	> 1	> 1	> 1	
CC(=O)OC[C@@]12[C@@H](OC(=O)c3ccoc3)CC[C@](C)(O)[C@]13OC(C)(C)[C@H]([C@@H](OC(=O)c1cccnc1)[C@H]2OC(=O)c1ccoc1)[C@H]3OC(C)=O (relative stereo) [TRIPTERSININ H]	> 1	> 1	> 1	> 1	> 1	
CC(=O)OC[C@@]12[C@@H](OC(=O)/C=C/c3ccccc3)CC[C@](C)(O)[C@]13OC(C)(C)[C@H](C(=O)[C@H]2OC(=O)c1cccnc1)[C@H]3O (relative stereo) [TRIPTERSININ A]	> 1	> 1	> 1	> 1	> 1	47.3
C/C=C(\C)C(=O)O[C@H]1[C@H](OC(C)=O)[C@@H]2[C@@H](OC(=O)c3cccnc3)[C@@]3(OC2(C)C)[C@@]1(COC(C)=O)[C@@H](OC(C)=O)CC[C@]3(C)O (relative stereo)	> 1	> 1	> 1	> 1	> 1	
CC(=O)OC[C@@]12[C@@H](OC(=O)c3ccoc3)CC[C@](C)(O)[C@]13OC(C)(C)[C@H]([C@@H](OC(C)=O)[C@H]2OC(=O)c1ccoc1)[C@H]3OC(C)=O (relative stereo) [TRIPTERSININ K]	> 1	> 1	> 1	> 1	> 1	49.9
CC(=O)OC[C@@]12[C@@H](OC(=O)/C=C/c3ccccc3)CC[C@](C)(O)[C@]13OC(C)(C)[C@H]([C@@H](OC(C)=O)[C@H]2OC(=O)c1cccnc1)[C@H]3O (relative stereo) [TRIPTERSININ C]	> 1	> 1	> 1	> 1	> 1	
CC(=O)OC[C@@]12[C@@H](OC(=O)/C=C\c3ccccc3)CC[C@](C)(O)[C@]13OC(C)(C)[C@H](C(=O)[C@H]2OC(=O)c1cccnc1)[C@H]3O (relative stereo) [TRIPTERSININ B]	> 1	> 1	> 1	> 1	> 1	
CC(=O)OC[C@]12[C@H](OC(C)=O)[C@H](OC(C)=O)[C@@H]3[C@@H](OC(C)=O)[C@@]14O[C@@]3(C)COC(=O)c1cccnc1C(C)C(C)C(=O)O[C@@H]([C@H](OC(C)=O)[C@@H]2OC(C)=O)[C@]4(C)O (some centres not stated) [EUONYMINE]	> 1	> 1	> 1	> 1	> 1	
CC(=O)OC[C@@]12[C@@H](OC(=O)/C=C\c3ccccc3)CC[C@](C)(O)[C@]13OC(C)(C)[C@H]([C@@H](OC(C)=O)[C@H]2OC(=O)c1cccnc1)[C@H]3OC(C)=O (relative stereo) [TRIPTERSININ E]	> 1	> 1	> 1	> 1	> 1	
CC(=O)OC[C@@]12[C@@H](OC(=O)c3ccoc3)CC[C@](C)(O)[C@]13OC(C)(C)[C@H]([C@@H](OC(C)=O)[C@H]2OC(=O)c1ccoc1)[C@H]3O (relative stereo) [TRIPTERSININ I]	> 1	> 1	> 1	> 1	> 1	45.5
CC(=O)OC[C@@]12[C@@H](OC(=O)/C=C\c3ccccc3)CC[C@](C)(O)[C@]13OC(C)(C)[C@H]([C@@H](OC(C)=O)[C@H]2OC(=O)c1cccnc1)[C@H]3O (relative stereo) [TRIPTERSININ D]	> 1	> 1	> 1	> 1	> 1	
CC(=O)OC[C@@]12[C@@H](OC(C)=O)CC[C@](C)(O)[C@]13OC(C)(C)[C@H]([C@@H](OC(=O)c1cccnc1)[C@H]2OC(=O)c1ccoc1)[C@H]3OC(C)=O (relative stereo) [TRIPTERSININ G]	> 1	> 1	> 1	> 1	> 1	
CC(=O)OC[C@]12[C@@H](OC(C)=O)[C@H](OC(C)=O)[C@@H]3[C@@H](OC(C)=O)[C@@]14O[C@@]3(C)COC(=O)c1cnccc1CCC(C)C(=O)O[C@@H]([C@H](OC(C)=O)[C@@H]2OC(C)=O)[C@]4(C)O (some centres not stated) [WILFORDININE E]	> 1	> 1	> 1	> 1	> 1	
CC(=O)OC[C@]12[C@H](OC(C)=O)[C@H](OC(C)=O)[C@@H]3[C@@H](OC(C)=O)[C@@]14O[C@@]3(C)COC(=O)c1cnccc1C(C)C(C)C(=O)O[C@@H]([C@H](OC(C)=O)[C@@H]2OC(C)=O)[C@]4(C)O (some centres not stated) [PERITASSIN A]	> 1	> 1	> 1	> 1	> 1	48.2
CC(=O)OC[C@]12[C@H](OC(C)=O)[C@H](OC(C)=O)[C@@H]3[C@@H](OC(C)=O)[C@@]14O[C@@]3(C)COC(=O)c1cnccc1C(C)C(C)C(=O)O[C@@H]([C@H](O)[C@@H]2OC(C)=O)[C@]4(C)O (some centres not stated) [WILFORDININE A]	> 1	> 1	> 1	> 1	> 1	59
C[C@@H]1C[C@H]2[C@@H]3CCC4=CC(=O)C=C[C@]4(C)[C@@]3(F)[C@@H](O)C[C@]2(C)[C@@]1(O)C(=O)CO [DEXAMETHASONE]						70.4
CC(=O)OC[C@]12[C@H](OC(C)=O)[C@H](OC(C)=O)[C@@H]3[C@@H](OC(C)=O)[C@@]14O[C@@]3(C)COC(=O)c1cccnc1CCC(C)C(=O)O[C@@H]([C@H](OC(C)=O)[C@@H]2OC(C)=O)[C@]4(C)O (some centres not stated) [EUONINE]	> 1	> 1	> 1	> 1	> 1	54.7
CC(=O)OC[C@@]12[C@@H](OC(C)=O)CC[C@](C)(O)[C@]13OC(C)(C)[C@H]([C@@H](OC(C)=O)[C@H]2OC(=O)c1ccoc1)[C@H]3OC(=O)c1cccnc1 (relative stereo) [TRIPTERSININ F]	> 1	> 1	> 1	> 1	> 1	
CC(=O)O[C@@H]1[C@@H]2[C@@H](OC(C)=O)[C@@]34O[C@@]2(C)COC(=O)c2cnccc2C(C)C(C)(O)C(=O)O[C@@H]([C@H](OC(C)=O)[C@H](OC(C)=O)[C@@]3(COC(=O)c2ccco2)[C@@H]1OC(C)=O)[C@]4(C)O (some centres not stated) [HYPOGLAUNINE A]	> 1	> 1	> 1	> 1	> 1	
